# Rows were chosen to be rich in hits. Some 5.1% of all compounds tested hit in one or more screens of this group.
# STAT3 blocker: IL-6 driven STAT3 reporter inhibitors, primary screen, U3A cells, luciferase, luminescence, MLSCN library; 190,000 tested, 0.89% active; inhibition, % at 5.5 µM; IL-6 STAT3-luciferase reporter; host cell line lacks STAT1;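 active means inhibition above the mean inhibition across all screened compounds plus 3 SD, cut at about 44% in these data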;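 further: 0% = DMSO only wells and 100% = 100 µM nifuroxazide control wells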
# NF-kB expr up: activators of NF-kB expression in neurons, primary screen, cell-based, HTS. fold change at 12.5 µM. 190,000 tested, 1.6% active. human neuronal cells, NF-kB reporter expression; stronger effect = higher value; in the data active means fold change above about 3.3
# STAT1 activator: STAT1 signaling activators, primary screen, cell-based, HTS, luciferase reporter; 200,000 tested, 2.6% active; activation (% of control), % at 5.5 µM; NIH 3T3 STAT1-luciferase reporter, IFN-gamma, luminescence; 100% = IFN-gamma alone, no compound;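 active means activation above the screen-wide mean activation plus 3 SD, cut at about 130% in these data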;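 further: raw ratio to IFN-gamma control signal so 100% means no change and 0% no light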
# STAT3 act: IL-6 driven STAT3 reporter potentiators, primary screen, U3A cells, luciferase, luminescence, MLSCN library; IL-6 STAT3-luciferase reporter; 100% = signal with IL-6 EC80 alone; 190,000 tested, 0.91% active; AID 871, 2007; activation (% of control), % at 5.6 µM;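 active means activation above the screen-wide mean of compound activation plus 3 SD, cut at about 130% in these data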;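 further: 0% = background luminescence of wells with medium and substrate only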
#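 System – human U3A cells carrying STAT3-luciferase construct · Probe or stimulus – Interleukin-6, 33 ng/mL · Schedule – compound 1 h, then IL-6 6 h at 37 °C · Signal – luminescence from STAT3-driven luciferase reporter · Evaluation – percent of IL-6-only median luminescence · Benchmarks – IL-6-only high control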
# STAT1 blocker: STAT1 signaling inhibitors, primary screen, cell-based, HTS, luciferase reporter; 200,000 tested, 0.35% active; NIH 3T3 STAT1-luciferase reporter, IFN-gamma, luminescence; inhibition, % at 5.5 µM; AID 920, 2007;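 active means inhibition above a set limit, the mean inhibition across all tested compounds plus 3 SD, cut at about 34% in these data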;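 further: 0% = IFN-gamma with DMSO and 100% = IFN-gamma with 300 µM nifuroxazide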
# APP 5'UTR act: activators of APP 5'UTR luciferase reporter, primary screen, SH-SY5Y cells | SH-SY5Y APP 5'UTR luciferase reporter, luminescence; zero percent = DMSO vehicle wells | activation, % at 2 µM | 190,000 tested, 1% active;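 active means activation above a set limit, based on mean plus 3 SD of controls, cut at about 140% in these data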
# Starred values were filed as active, the others as inactive; . = no result shown.
SMILES,STAT3 blocker,NF-kB expr up,STAT1 activator,STAT3 act,STAT1 blocker,APP 5'UTR act
O=C(CSc1nnc(Nc2ccccc2)s1)Nc1cccc(S(=O)(=O)N2CCCCC2)c1,-4,0.84,103,103,-3,1
CC(=O)Nc1nc(C2COc3ccccc3O2)cs1 (centres undefined),22,5*,145*,89,-50,168*
O=C(COC(=O)c1ccc(S(=O)(=O)N2CCCC2)cc1)NCc1ccc(Cl)cc1,2,0.88,96,99,8,-15
CCC(C(=O)Nc1ccsc1C(=O)OC)c1ccccc1 (centres undefined),7,0.96,96,98,1,1
CNc1oc(-c2ccccc2)nc1C#N,16,1.2,102,90,-1,20
Fc1ccc(Nc2nc(-c3ccncc3)cs2)cc1,-3,1.2,144*,104,-49,106
COc1ccccc1NC(=O)c1ccc(-c2ccccc2[N+](=O)[O-])o1,13,1.9,150*,91,-56,46
COC(=O)c1ccc(NC(=O)CN(c2ccc(OC)cc2)S(C)(=O)=O)cc1,-24,2.8,134*,122,-37,20
Clc1ccc(C2=Nn3c(nnc3-c3cc(-c4ccccc4)n[nH]3)SC2)cc1,15,0.96,105,94,-10,-3
COc1ccc(-c2nnnn2-c2ccc(F)cc2F)cc1,5,3.9*,96,102,3,6
COC(=O)c1c(-c2cccc(C)c2)csc1N,9,0.92,95,95,5,18
CCCc1ccc(-c2ccc(C(=O)O)cc2)nc1,23,2.6,131*,84,-36,92
CCc1ccc(C(=O)/C=C/c2cnn(C)c2C)s1,2,11*,129*,102,-32,174*
O=C(COc1ccc(F)cc1)N1CCC(c2ccccc2)C1 (centres undefined),-9,2,136*,111,-39,47
Cc1nc(C)c(-c2csc(Nc3ccc(F)cc3)n2)s1,5,1.2,142*,106,-47,75
Cc1ccc(N2C(=O)C3C(C2=O)C2C=CC3C23CC3)cc1 (centres undefined),12,1.4,104,94,-5,3
O=C(/C=C/c1ccco1)NC1=NCCS1,-7,2,145*,109,-51,96
C=CCOn1c(=O)c(-c2cc3ccccc3o2)[n+]([O-])c2ccccc21,-17,1.5,117,119,-18,33
C=CCOC(=O)C1=C(C)Nc2nnnn2C1c1cccc(OC)c1OC (centres undefined),8,0.87,94,99,6,-5
Cc1ccc2oc(-c3cccc(N)c3)nc2c1,27,8.9*,92,84,8,158*
Cc1ccc(C2CCN(C(=S)NC(C)(C)C)C2)cc1 (centres undefined),6,1.4,128,99,-33,28
Cc1ccc(C(=O)NC2CCCCC2)cc1,-3,3,139*,107,-43,70
Cc1cccc(C)c1NC(=O)C(=O)NCCOc1ccc(Cl)cc1,6,1,104,105,-4,0
COc1ccc(CCc2nc(-c3ccc(-n4cccc4)cc3)no2)cc1,23,1.2,100,88,0,11
O=C(/C=C/c1ccc2c(c1)OCO2)Nc1nc(-c2ccc(F)cc2)cs1,0,1.3,92,100,9,9
SMILES,STAT3 blocker,NF-kB expr up,STAT1 activator,STAT3 act,STAT1 blocker,APP 5'UTR act
Cc1cccnc1NC(=O)c1c(O)c2cccc3c2n(c1=O)CCC3,0,1,101,106,1,-22
CC(C)(C)c1ccc(C(=O)Nc2ccc(Cl)cc2)cc1,2,1.6,130*,94,-33,126
CC(C)(C)n1cnc2cc(NC(=O)c3cccs3)ccc21,14,4*,142*,89,-47,54
N/C(=N\OC(=O)Cc1ccccc1)c1ccccc1Cl,1,1.6,147*,100,-51,48
COc1ccc(-c2cc(C(F)(F)F)c(C#N)c(SCC(=O)Nc3nc(C)co3)n2)cc1,4,1.6,103,106,-3,6
Cc1ccc(S(=O)(=O)n2[nH]c(=O)cc2NC(=O)c2cccs2)cc1,.,1.2,101,.,0,-7
c1ccc2nc(-c3ccc(N4CCOCC4)cc3)ccc2c1,99*,2.4,38,22,68*,.
Cc1ccc(-c2nc(-c3ccccn3)no2)cc1Cl,99*,0.59,28,15,79*,159*
COc1ccc(-c2cc(C(=O)Nc3ccccc3SC)no2)cc1OC,21,1.2,97,86,3,12
O=c1[nH]c(=O)n([C@H]2C[C@H](O)[C@@H](CO)O2)cc1C(F)(F)F,0,5.4*,109,103,-10,-59
Cc1ccc(CSCCC(=O)NCCC2=CCCCC2)cc1,-6,1.4,106,106,-7,14
CC1CN(C(=O)CCn2c(=O)oc3ccccc32)CC(C)O1 (centres undefined),11,0.88,99,95,1,2
Cc1cccc(C2c3[nH]c4ccccc4c3CCN2C(=O)c2cc3c([nH]c2=O)CCCC3)n1 (centres undefined),-25,0.65,87,127,13,-5
COc1cc(N2CCCC2)c(OC)cc1/C=c1/sc2nc3ccccc3n2c1=O,-14,0.9,100,114,0,18
NC(=O)N/N=C/c1c(F)cccc1F,2,1.5,98,101,2,17
Cc1ccc(-c2noc(-c3ccccc3Br)n2)cc1,-17,5.9*,133*,123,-37,195*
CCc1ccc(S(=O)(=O)c2n[nH]n3c2nc(=O)c2ccccc23)cc1,3,1,101,100,-2,4
CCOc1ccc(C(=O)/C=C/Nc2ccc(S(=O)(=O)Nc3onc(C)c3C)cc2)cc1,-12,1.6,107,107,-5,4
CN(C(=O)COC(=O)c1ccccc1NC(=O)c1ccco1)C1CCS(=O)(=O)C1 (centres undefined),10,1,103,96,-2,-27
Fc1cccc(CSc2nc3ccncc3[nH]2)c1,-1,2,105,101,-6,-19
COc1ccc(CN2CCN(C(=O)c3cccs3)CC2)c(OC)c1OC,8,0.94,86,95,15,8

# Compound activity: PubChem BioAssay, several laboratories
